Laboratory results: ChEMBL document CHEMBL3244404, “Effect of sulfur substitution for the noncarbonyl oxygen in hemicholinium-3 and acetyl-seco-hemicholinium-3. Synthesis, biological activity, and structure-toxicity relationships” (J Med Chem, 1977)

Columns and labels:
Details in all cases: in vivo
[1] = Toxicity in ip dosed CD-1 mouse assessed as mortality in presence of 0.2 mg/kg, ip neostigmine; format: organism-based; set-up: dose 0.2 mg/kg, route intraperitoneal
Mus musculus [2] = assay: Toxicity in ip dosed CD-1 mouse assessed as mild to moderate ataxia; format: organism-based
In short: (§1)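 Compounds dissolved in normal saline (0.9% NaCl) and injected ip into mice. Signs were recorded as they appeared after dosing. Animals that died were autopsied immediately, with lungs and peritoneal cavity examined for excess fluid and heart and small intestine observed.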

Mus musculus [3] = assay: Toxicity in ip dosed CD-1 mouse assessed as respiratory difficulties; format: organism-based; in short: as §1
Mus musculus [4] = assay: Toxicity in ip dosed CD-1 mouse assessed as increase in peristalsis of the small intestine; format: organism-based; in short: as §1
[5] = Toxicity in ip dosed CD-1 mouse assessed as mortality in presence of 20 mg/kg, ip choline; format: organism-based; set-up: dose 20 mg/kg, route intraperitoneal
Mus musculus [6] = assay: Toxicity in ip dosed CD-1 mouse assessed as exophthalmos; format: organism-based; in short: as §1
Mus musculus [7] = assay: Toxicity in ip dosed CD-1 mouse assessed as loss of righting response; format: organism-based; in short: as §1
Mus musculus [8] = assay: Toxicity in ip dosed CD-1 mouse assessed as cardiac contractions; format: organism-based; in short: as §1
Mus musculus [9] = assay: Toxicity in ip dosed CD-1 mouse assessed as excess fluids in lungs and peritoneal cavity; format: organism-based; in short: as §1
Mus musculus [10] = assay: Toxicity in ip dosed CD-1 mouse assessed as SLUD syndrome; format: organism-based; in short: as §1
Mus musculus [11] = assay: Toxicity in ip dosed CD-1 mouse assessed as clonic convulsions; format: organism-based; in short: as §1
Mus musculus [12] = assay: Ratio of HC-3 LD50 to compound LD50 in CD-1 mouse; format: ADME, organism-based
In short: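 Mice received the compounds ip, dissolved in normal saline (0.9% NaCl). Deaths were scored to derive the ip LD50 in mg/kg with 95% confidence limits. Each LD50 was also expressed as a ratio to that of HC-3. Signs were recorded in the animals that died, and immediate autopsy examined the heart, intestine, lungs and peritoneal cavity.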

C[N+]1(C)CCOC(O)(c2ccc(-c3ccc(C4(O)C[N+](C)(C)CCO4)cc3)cc2)C1.[Br-].[Br-] (configuration not stated)
mortality [1]: 90% | Activity (Mus musculus [2]): Toxic | Activity (Mus musculus [3]): Toxic | Activity (Mus musculus [4]): Toxic | mortality [5]: 15% | Activity (Mus musculus [6]): Toxic | Activity (Mus musculus [7]): Toxic | Activity (Mus musculus [8]): Non-toxic | Activity (Mus musculus [9]): Non-toxic | Activity (Mus musculus [10]): Toxic | Activity (Mus musculus [11]): Toxic

CC(=O)OCC[N+](C)(C)CC(=O)c1ccc(-c2ccc(C(=O)C[N+](C)(C)CCOC(C)=O)cc2)cc1.[Br-].[Br-]
mortality [1]: 80% | Activity (Mus musculus [2]): Toxic | Activity (Mus musculus [3]): Toxic | Activity (Mus musculus [4]): Toxic | mortality [5]: 0% | Activity (Mus musculus [6]): Toxic | Activity (Mus musculus [7]): Toxic | Activity (Mus musculus [8]): Non-toxic | Activity (Mus musculus [9]): Non-toxic | Activity (Mus musculus [10]): Toxic | Ratio (Mus musculus [12]): 1 | Activity (Mus musculus [11]): Toxic

CC(=O)SCC[N+](C)(C)CC(=O)c1ccc(-c2ccc(C(=O)C[N+](C)(C)CCSC(C)=O)cc2)cc1.[Br-].[Br-]
mortality [1]: 30% | Activity (Mus musculus [2]): Toxic | Activity (Mus musculus [3]): Toxic | Activity (Mus musculus [4]): Toxic | mortality [5]: 40% | Activity (Mus musculus [6]): Toxic | Activity (Mus musculus [7]): Toxic | Activity (Mus musculus [8]): Non-toxic | Activity (Mus musculus [9]): Non-toxic | Activity (Mus musculus [10]): Toxic | Ratio (Mus musculus [12]): 1 | Activity (Mus musculus [11]): Toxic

C[N+](C)(CCS)CC(=O)c1ccc(-c2ccc(C(=O)C[N+](C)(C)CCS)cc2)cc1.[Br-].[Br-]
mortality [1]: 70% | Activity (Mus musculus [2]): Toxic | Activity (Mus musculus [3]): Toxic | Activity (Mus musculus [4]): Toxic | mortality [5]: 10% | Activity (Mus musculus [6]): Toxic | Activity (Mus musculus [7]): Toxic | Activity (Mus musculus [8]): Non-toxic | Activity (Mus musculus [9]): Non-toxic | Activity (Mus musculus [10]): Toxic | Ratio (Mus musculus [12]): 226 | Activity (Mus musculus [11]): Toxic
